In the RNAGym collection of RNA variant scans (doi:10.1126/science.aae0568):
This sample holds only a part of the variants without activity.

B1: tRNA (parent)
chain: GUUCCGUUGGCGUAAUGGUAACGCGUCUCCCUCCUAAGGAGAAGACUGCGGGUUCGAGUCCCGUACGGAACG

Variants of: B1
Experiment: yeast fitness relative to wild type (ratio to wild type); higher = fitter; tRNA-Arg(CCU), competitive growth, 37 C, YPD
Summary of the method: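 A pool of Saccharomyces cerevisiae strains, each with a tRNA-Arg(CCU) gene variant at the native genomic locus, was competed in YPD at 37°C for 24 hours across six parallel replicates. The variants had been chemically synthesised at a 3% per-site mutation rate over 69 sites, and gene amplicons before and after competition were read by 100-nucleotide paired-end sequencing. Darwinian fitness relative to wild type rested on changes in genotype frequencies. Genotypes required ≥ 100 starting reads, and estimates < 0.5 were set to 0.5.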

For GUUCCGUUGCCGUAAUGGUAAGGCGUCUCUCUCCUAAGGAGAAGACUGCGGGUUUGAGUCCCGUACGGAACG [G10C C22G C30U C55U], which yeast fitness is on record?
The yeast fitness was at most 0.5.

For GUUCCGUUGCCGUAAUGGUAAAGGGUCUCCCUCCUAAGGAGAAGACUGCGGGAUCCAGUCCUGUACGGAACG [G10C C22A C24G U53A G56C C62U], which yeast fitness is on record?
Its yeast fitness is at most 0.5.

For GUUCCGUUGCCGUAAUGGUAAAGCGUCUCCCUCCCAAGGAGAAGACUGCGGGUUCGAGUGUCAUACGGAACG [G10C C22A U35C C60G C61U G63A], which yeast fitness is on record?
The yeast fitness was at most 0.5.

With GUUCCGUUGCCGUAAUGGUAACGCGUGUCCCUCCUAAGGAGCAGACUGCGGGUUCGAGUCCCGUAUGGAACG [G10C C27G A42C C66U] as the variant, how does the yeast fitness read?
Its yeast fitness is 0.534.

Which yeast fitness does the source give for GUUCCGUUGCUGUAAUGGUAACGCGUCUCCCUCCUAAGGAGAAGACUGAGGGUUCGAGUCCCGUCCGGAACG [G10C C11U C49A A65C] here?
Its yeast fitness is at most 0.5.

For GUUCCGUUGCCGUAAUGGUAACGUGUCUCCCUCCUAAGGAGAAGACUGCGGGUUCGAGUCCCGCACGGAACG [G10C C24U U64C], which yeast fitness is on record?
The yeast fitness was at most 0.5.

With GUUCCGUUGCCGUAAUGGUAAGGCGUCUACCUCCUAAGGAAAAGAUUGCGGGUUCGAGUCCCGUCCGGAACG [G10C C22G C29A G41A C46U A65C] as the variant, how does the yeast fitness read?
The yeast fitness was at most 0.5.

With GUUCCGUUGCCGUAAUGGUAACGGGUUUCCCUUCUAAGGAGAAGACUGCCGGUUCGAGUCCCGUACGAAACG [G10C C24G C27U C33U G50C G68A] as the variant, how does the yeast fitness read?
The yeast fitness was at most 0.5.

With GUUCCGUUGCCGUAAUGGUAAUGCGUCUCCCUCCUAAGGAGAAGACUGCGGGUUCGAGUCCCGUCCGGAACG [G10C C22U A65C] as the variant, how does the yeast fitness read?
Its yeast fitness is at most 0.5.

With GUUCCGUUGCCGUAAUGGUAAUGCGUCUCCCUCCUAAGGAGUAGACUGCGGGUUCGAGUGCCGUACGGAACG [G10C C22U A42U C60G] as the variant, how does the yeast fitness read?
Its yeast fitness is at most 0.5.

Which yeast fitness does the source give for GUUCCGUUGCCGUAAUGGUAAUGCGUCUCCCUCCUAAGGAGAAGACUGCGGAUUCGAGUCCCGUACGGAACG [G10C C22U G52A] here?
The yeast fitness was at most 0.5.

Which yeast fitness does the source give for GUUCCGUUGCCGUAAUGGUAAUGCGUCUCCCUCCUAAGGAGAAGACUGCGGGUUCGAGUUACCUUCGGAACG [G10C C22U C60U C61A G63C A65U] here?
The yeast fitness was at most 0.5.

For GUUCCGUUGCCGUAAUGGUAACGCGUGUCCCUCCUAAGGAGCAGACUGCGGGUUCGAGUCCCGUACGGAACG [G10C C27G A42C], which yeast fitness is on record?
The yeast fitness was at most 0.5.

Which yeast fitness does the source give for GUUCCGUUGCCGUAAUGGUAAAGGGUCUCCCUCCUAAGGAGAAGACUGCGGGUUCGAGUCCCGUUCGGAACG [G10C C22A C24G A65U] here?
Its yeast fitness is at most 0.5.

For GUUCCGUUGCCGUAAUGGUAACGAGUCUCCCUCCUAAGGAGAAGAUUGCGGGUUCGAGUCCCGUACGGAACG [G10C C24A C46U], which yeast fitness is on record?
Its yeast fitness is at most 0.5.

For GUUCCGUUGCCGUAAUGGUAACGCGUGUCCCUCCUAAGGAGCAGACUGAGGGUUCGAGUCCCGUACAGAACG [G10C C27G A42C C49A G67A], which yeast fitness is on record?
The yeast fitness was at most 0.5.

With GUUCCGUUGCCGUAAUGGUAACGUGUCUGCCUCCUAAGGAGAAGACUGCGGGUUCGAGUCCCGUACGGAACG [G10C C24U C29G] as the variant, how does the yeast fitness read?
The yeast fitness was 0.638.

With GUUCCGUUGCCGUAAUGGUAACGUGUCUCCCUCCUAAGGAGAAGACUGCGGGUUCGAGUCGCGUAUGGUACG [G10C C24U C61G C66U A69U] as the variant, how does the yeast fitness read?
The yeast fitness was at most 0.5.

Which yeast fitness does the source give for GUUCCGUUGCCGUAAUGGUAAUGCGUCUCGCUCCUAAGGCGAAGACUGCAGGUUCGAGUGCCGUACGGAACG [G10C C22U C30G A40C G50A C60G] here?
The yeast fitness was at most 0.5.

For GUUCCGUUGCCGUAAUGGUAAUGCGUCUCCCUUCCAAGGAGAAGACUGCGGGUUCGAGUCCCGUACGGAACG [G10C C22U C33U U35C], which yeast fitness is on record?
Its yeast fitness is at most 0.5.

Which yeast fitness does the source give for GUUCCGUUGCCGUAAUGGUAAAGCGUCUCCCUACUAAGGAGAAGACUGCGGGUUCGAGUCCCGUACGGAACG [G10C C22A C33A] here?
Its yeast fitness is 0.538.

With GUUCCGUUGCUGUAAUGGUAACGCGUCUCCCUCCUAAGGAGAAGACUGAGGGUUCGAGUCCCGUACGGAACG [G10C C11U C49A] as the variant, how does the yeast fitness read?
Its yeast fitness is 0.562.

For GUUCCGUUGCCGUAAUGGUAAUGCGUCUCCCUCCUAAGGAGAAGACUGUGGGUUCGAGUCCCGUACGGAGCG [G10C C22U C49U A70G], which yeast fitness is on record?
The yeast fitness was at most 0.5.

Which yeast fitness does the source give for GUUCCGUUGCCGUAAUGGUAACGGGUCUCCCUCCUAAGGAGAAGACUGGGGGUUAGAGUCCCGUACGGAACG [G10C C24G C49G C55A] here?
The yeast fitness was 0.683.

With GUUCCGUUGCCGUAAUGGUAACGCGUAUCCCUCCUAAGGAGAAGACUGCGGGUUCGAGUCCCGUACGGAACG [G10C C27A] as the variant, how does the yeast fitness read?
Its yeast fitness is 0.593.

For GUUCCGUUGCCGUAAUGGUAAAGCGUCUGCCUCCUAAGGAGAAGACUGGGGGUUCGAGUCCCGUACGGAACG [G10C C22A C29G C49G], which yeast fitness is on record?
The yeast fitness was at most 0.5.

With GUUCCGUUGCCGUAAUGGUAACGGGUCUCCCUCCUAAGGAGAAGACUGCGGGUUCGAGUCCCGUACGGAUCG [G10C C24G A70U] as the variant, how does the yeast fitness read?
The yeast fitness was at most 0.5.

Which yeast fitness does the source give for GUUCCGUUGCCGUAAUGGUAACGAGUCUCCCUCCUAAGGAGAAGACUGCGGAUUCGAGUCCCGUACGGAACG [G10C C24A G52A] here?
Its yeast fitness is at most 0.5.

For GUUCCGUUGCCGUAAUGGUAACGGGUCUCCCUCCUAAGGAGAAGACUGUGGGUUCGAGUCCCGUAUGGAACG [G10C C24G C49U C66U], which yeast fitness is on record?
Its yeast fitness is at most 0.5.

For GUUCCGUUGCCGUAAUGGUAACGGGUCUCCCUCCUAAGGAGAAGAUUGCGGGUUCGAGUCCCGUACGGAACG [G10C C24G C46U], which yeast fitness is on record?
The yeast fitness was 0.702.

For GUUCCGUUGCCGUAAUGGUAACGGGUCUCCCUCCUAAGGAGAAGACUGCGGGUUAGAGUCCCGUACGGAACG [G10C C24G C55A], which yeast fitness is on record?
Its yeast fitness is at most 0.5.

Which yeast fitness does the source give for GUUCCGUUGCCGUAAUGGUAACGGGUCUCCCUCCUAAGGAGAAGACUGUGGGUUCGAGUCCCGUACGGAACG [G10C C24G C49U] here?
Its yeast fitness is at most 0.5.

With GUUCCGUUGCCGUAAUGGUAACGGGUCUCCCUCCUAAGGAGAAGACUGGGGGUUCGAGUCCCGUACGGAACG [G10C C24G C49G] as the variant, how does the yeast fitness read?
The yeast fitness was at most 0.5.

With GUUCCGUUGCCGUAAUGGUAACGCGUGUCCCUCCUAAGGAGAAGACUGCGGGUUCGAGUCGCGUACGGAACG [G10C C27G C61G] as the variant, how does the yeast fitness read?
The yeast fitness was at most 0.5.

With GUUCCGUUGCCGUAAUGGUAAUGAGUCCCCCUCCUAAGGAGAAGGCUGCGGGUUCGAGUCCCGUACGGAACG [G10C C22U C24A U28C A45G] as the variant, how does the yeast fitness read?
Its yeast fitness is at most 0.5.

For GUUCCGUUGCCGUAAUGGUAACGUGUCUACCUCCUAAGGAGGAGUGAGCAGGUUCGAGUCCCGGACGGAACG [G10C C24U C29A A42G A45U C46G U47A G50A U64G], which yeast fitness is on record?
Its yeast fitness is at most 0.5.

For GUUCCGUUGCCGUAAUGGUAACGAGUCUCGCUCCUAAGGGGAAGACGGCGGGUUUGAGUCCCGUACGGAACG [G10C C24A C30G A40G U47G C55U], which yeast fitness is on record?
Its yeast fitness is at most 0.5.

Which yeast fitness does the source give for GUUCCGUUGCCGUAAUGGUAAAGGGUCUCCCUCCUAAGGAGAAGACUGCGGGUUCGAGUCCCGUACGGACCG [G10C C22A C24G A70C] here?
Its yeast fitness is 0.531.
